Test results published in ChEMBL document CHEMBL1821673, “Development of β-amino alcohol derivatives that inhibit Toll-like receptor 4 mediated inflammatory response as potential antiseptics” (J Med Chem, 2011).
The source made the active and inactive calls. No cut-off for these calls is given here.

Tests used:
Toll-like receptor 4 [1] = target: T1, Toll-like receptor 4 (Homo sapiens, UniProt O00206); assay: Inhibition of LPS-induced TLR4 activation in human whole blood assessed as inhibition of IL-6 release preincubated for 5 to 10 mins
T1 sequence (O00206 whole entry): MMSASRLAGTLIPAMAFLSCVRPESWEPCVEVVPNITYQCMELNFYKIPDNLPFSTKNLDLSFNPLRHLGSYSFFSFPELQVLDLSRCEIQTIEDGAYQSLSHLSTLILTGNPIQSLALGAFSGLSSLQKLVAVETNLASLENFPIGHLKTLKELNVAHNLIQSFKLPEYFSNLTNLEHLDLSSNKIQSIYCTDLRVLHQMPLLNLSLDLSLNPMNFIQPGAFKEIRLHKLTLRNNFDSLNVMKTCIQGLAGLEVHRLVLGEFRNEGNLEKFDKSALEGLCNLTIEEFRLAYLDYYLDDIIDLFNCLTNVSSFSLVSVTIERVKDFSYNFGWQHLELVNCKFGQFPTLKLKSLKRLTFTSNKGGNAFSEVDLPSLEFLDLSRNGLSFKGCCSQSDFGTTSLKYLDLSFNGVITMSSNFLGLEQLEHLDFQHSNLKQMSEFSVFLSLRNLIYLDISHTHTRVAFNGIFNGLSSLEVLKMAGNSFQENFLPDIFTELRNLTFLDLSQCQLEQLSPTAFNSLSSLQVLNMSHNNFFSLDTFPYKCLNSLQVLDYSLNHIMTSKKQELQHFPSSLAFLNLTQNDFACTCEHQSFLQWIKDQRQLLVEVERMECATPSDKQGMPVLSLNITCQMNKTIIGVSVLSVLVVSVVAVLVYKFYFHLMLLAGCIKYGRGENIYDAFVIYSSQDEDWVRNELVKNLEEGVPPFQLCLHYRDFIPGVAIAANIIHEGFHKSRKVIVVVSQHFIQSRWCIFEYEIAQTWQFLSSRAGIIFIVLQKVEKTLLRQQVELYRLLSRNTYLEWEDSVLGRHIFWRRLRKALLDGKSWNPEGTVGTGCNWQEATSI
Method in brief: (§1)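 Fresh human blood anticoagulated with lepirudin, preincubated with compound 5–10 min at 37 °C, then stimulated with 100 ng/mL ultrapure E. coli 0111:B4 LPS, rotating 2 h at 37 °C. Stopped with EDTA 10 mM final; plasma TNF-α, IL-8 and IL-6 measured by singleplex Bio-plex, expressed as % of LPS without inhibitor. n = 3 or 9, paired two-sided t-test.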

[2] = target: Glycogen synthase kinase-3 alpha (Homo sapiens) (UniProt P49840); assay: Inhibition of GSK3alpha at 28 uM by luciferase fragment complementation assay
Glycogen synthase kinase-3 alpha (Homo sapiens), sequence (P49840 2-483 limits assumed): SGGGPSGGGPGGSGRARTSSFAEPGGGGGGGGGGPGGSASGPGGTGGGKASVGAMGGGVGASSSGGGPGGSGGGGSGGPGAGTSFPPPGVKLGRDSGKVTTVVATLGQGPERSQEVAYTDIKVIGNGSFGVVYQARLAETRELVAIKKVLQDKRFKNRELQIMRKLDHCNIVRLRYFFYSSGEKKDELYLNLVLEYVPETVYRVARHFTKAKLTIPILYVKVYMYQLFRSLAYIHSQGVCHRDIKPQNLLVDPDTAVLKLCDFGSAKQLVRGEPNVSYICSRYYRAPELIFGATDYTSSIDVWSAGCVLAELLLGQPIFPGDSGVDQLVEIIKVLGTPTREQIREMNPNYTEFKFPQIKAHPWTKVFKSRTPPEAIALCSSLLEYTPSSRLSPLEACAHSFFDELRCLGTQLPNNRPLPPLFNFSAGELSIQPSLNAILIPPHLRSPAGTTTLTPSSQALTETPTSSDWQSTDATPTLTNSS

Toll-like receptor 4 [3] = target: T1, Toll-like receptor 4; assay: Inhibition of LPS-induced TLR4 activation in human whole blood assessed as reduction in plasma IL-6 level at 250 uM preincubated for 5 to 10 mins; method in brief: as §1
Toll-like receptor 4 [4] = target: T1, Toll-like receptor 4; assay: Inhibition of LPS-induced TLR4 activation in human whole blood assessed as inhibition of IL-8 release at 500 uM preincubated for 5 to 10 mins; method in brief: as §1
Toll-like receptor 4 [5] = target: T1, Toll-like receptor 4; assay: Inhibition of LPS-induced TLR4 activation in human whole blood assessed as inhibition of IL-6 release at 250 uM preincubated for 5 to 10 mins; method in brief: as §1
Toll-like receptor 4 [6] = target: T1, Toll-like receptor 4; assay: Inhibition of LPS-induced TLR4 activation in human whole blood assessed as inhibition of TNFalpha release at 500 uM preincubated for 5 to 10 mins; method in brief: as §1
[7] = target: Calcium/calmodulin-dependent protein kinase type 1 (Homo sapiens) (UniProt Q14012); assay: Inhibition of CAMK1 at 28 uM by luciferase fragment complementation assay
Calcium/calmodulin-dependent protein kinase type 1 (Homo sapiens), sequence (Q14012 whole entry, looked up, the tested form may be a part): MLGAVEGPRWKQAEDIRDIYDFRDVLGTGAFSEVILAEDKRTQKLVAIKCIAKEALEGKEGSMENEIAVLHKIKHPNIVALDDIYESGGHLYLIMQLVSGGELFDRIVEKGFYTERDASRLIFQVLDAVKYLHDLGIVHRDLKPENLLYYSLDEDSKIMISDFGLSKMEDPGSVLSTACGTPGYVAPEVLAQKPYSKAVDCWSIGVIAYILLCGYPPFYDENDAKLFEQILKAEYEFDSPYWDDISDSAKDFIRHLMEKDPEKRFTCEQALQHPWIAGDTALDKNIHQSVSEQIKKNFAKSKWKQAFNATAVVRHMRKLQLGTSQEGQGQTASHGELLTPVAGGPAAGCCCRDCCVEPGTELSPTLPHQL

Toll-like receptor 4 [8] = target: T2, Toll-like receptor 4 (Mus musculus, UniProt Q9QUK6); assay: Inhibition of LPS-induced TLR4 activation in mouse RAW264.7 cells assessed as reduction in NO production after 18 to 24 hrs; assay type: cell-based
T2 sequence (Q9QUK6 whole entry): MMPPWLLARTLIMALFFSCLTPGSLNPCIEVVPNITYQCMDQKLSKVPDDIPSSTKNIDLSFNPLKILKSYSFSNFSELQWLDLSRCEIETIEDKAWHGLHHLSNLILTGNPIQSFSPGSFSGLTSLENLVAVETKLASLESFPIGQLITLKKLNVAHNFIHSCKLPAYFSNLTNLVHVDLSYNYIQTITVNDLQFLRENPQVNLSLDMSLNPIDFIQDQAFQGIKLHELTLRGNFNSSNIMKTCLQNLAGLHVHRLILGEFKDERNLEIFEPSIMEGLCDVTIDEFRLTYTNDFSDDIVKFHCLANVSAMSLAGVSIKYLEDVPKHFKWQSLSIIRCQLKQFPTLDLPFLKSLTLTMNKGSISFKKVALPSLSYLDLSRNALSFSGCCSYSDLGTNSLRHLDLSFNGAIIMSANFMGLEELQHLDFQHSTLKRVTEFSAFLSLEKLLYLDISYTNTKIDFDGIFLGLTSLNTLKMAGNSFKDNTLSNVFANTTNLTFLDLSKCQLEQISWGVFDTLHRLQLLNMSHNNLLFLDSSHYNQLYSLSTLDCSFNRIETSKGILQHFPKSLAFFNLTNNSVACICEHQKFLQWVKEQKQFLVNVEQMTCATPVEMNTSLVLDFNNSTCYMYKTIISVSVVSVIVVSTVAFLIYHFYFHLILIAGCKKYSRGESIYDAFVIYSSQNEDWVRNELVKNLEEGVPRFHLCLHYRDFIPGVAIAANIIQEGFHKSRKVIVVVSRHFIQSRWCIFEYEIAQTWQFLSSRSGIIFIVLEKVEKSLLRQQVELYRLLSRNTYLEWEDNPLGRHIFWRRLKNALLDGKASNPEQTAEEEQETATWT
Method in brief: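 RAW264.7 cells, 100,000 per well, grown 24 h in RPMI with 10% FBS, then switched to unsupplemented RPMI. LPS and compound added together, 18–24 h at 37 °C. Medium nitrite measured with 2,3-diaminonaphthalene (ex 365/em 450 nm) against a nitrite standard curve. Quadruplicate; IC50 by a modified Kou-type method.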

IC50 (Toll-like receptor 4 [1]): 318 µM
inhibition (Toll-like receptor 4 [1]): Dose-dependent effect
inhibition [2]: ≤ 27%
inhibition (Toll-like receptor 4 [3]): 50%
inhibition (Toll-like receptor 4 [4]): Active
inhibition (Toll-like receptor 4 [5]): inactive
inhibition (Toll-like receptor 4 [6]): Active
inhibition [7]: ≤ 27%
IC50 (Toll-like receptor 4 [8]): 27.8 µM
SMILES: CCOc1ccc(OCC(O)CN(C)Cc2c(C)nn(Cc3ccccc3Cl)c2C)cc1 (racemic)
